# Values without a mark were called inactive. Inconclusive results are not listed. Calls of active or inactive are those of the source.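 Rule for the calls, unless noted: active = RAM network inhibition above 8.4% in each of two replicates, 3 SD over the compound average; inconclusive = above 8.4% inhibition in only one replicate; inactive = 8.4% inhibition or less in each replicate.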
# Experiments:
# [1] = OD615 S. cerevisiae growth inhibition, permissive medium, pilot counter-assay, permissive growth control for S. cerevisiae lifespan shortening project (AID 705;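 active = growth inhibition above 25% in both replicates, a cutoff set 3 SD above the mean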); conditions: OD615, 24 h, at 10 µM, active compounds read high
# In short: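 System: Engineered DeaD yeast | Buffer or medium: SC raffinose/galactose permissive medium | Incubation: Cells pre-grown 4 h, then 24 h compound exposure, 30 °C humidified | Measured by: Absorbance (optical density) at 615 nm | Read-out: Reduction in yeast growth (OD615)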
# [2] = Restrictive medium S. cerevisiae growth inhibition, OD615, pilot screen of yeast lifespan reduction project, restrictive growth control (AID 706;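 active = growth inhibition above a set limit, 3 SD over mean compound inhibition, in both replicates, cut at about 43% in these data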;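 note: modified DeaD lifespan yeast strain shifted to restrictive glucose medium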); conditions: OD615, 48 h, at 10 µM, active compounds read high
# In short: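 Material: modified S. cerevisiae; Medium: glucose-based CSMM-D restrictive medium; Compound dosing: one concentration, 10 µM final, 0.25% DMSO; Incubation: 48 h compound exposure at 30 °C; Measured by: OD615.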
# [3] = viability gain of MRP-1-high H69AR cells under doxorubicin, pilot screen, MRP-1 activator project, CellTiter-Glo, duplicate (AID 807;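 active = viability increase at or above a cutoff of the median across tested compounds plus 3 SD, cut at about 8.5% in these data, passing the limit was not always enough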;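 note: compound pretreatment 18-22 h then 72 h combined with doxorubicin; 0% = doxorubicin alone and 100% = vehicle without doxorubicin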); conditions: H69AR viability with doxorubicin, CellTiter-Glo luminescence; at 10 µM; active compounds read high
# [4] = growth suppression of beta-catenin knockout HCT116, pilot screen, human colon tumor cells (AID 823;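 active = cell viability at or below a set limit in both duplicate runs, the limit being the all-compound median minus 4 SD, cut at about 23% in these data, passing the limit was not always enough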;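 note: 0% = wells killed by 20 µM Hyamine and 100% = untreated DMSO cell wells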); conditions: CellTiter-Glo, 60 h, at 10 µM, active compounds read low
# [5] = growth suppression of PTEN-deleted HCT116, pilot screen, cell-based, HCT116 clonal line, CellTiter-Glo (AID 824;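 active = viability at or below 27.92% in each of two runs, the all-compound median minus 4 SD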;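 note: 0% = 20 µM Hyamine control and 100% = vehicle cell control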); conditions: 60 h, at 10 µM, active compounds read low
# [6] = inhibitors of the yeast RAM network, pilot screen, dse1pr::URA3 reporter, 5-FOA selection (AID 869;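 active = inhibition over a set limit, the all-compound mean plus 3 SD, in both replicate runs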;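 note: 0% = DMSO wells with no growth and 100% = 10 µM 1-NA-PP1 with full growth; RAM network block rescues cells from 5-FOA so hits raise OD615 growth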); conditions: S. cerevisiae dse1pr::URA3 5-FOA growth, OD615, 2 d; at 10 µM; active compounds read high; strain carries analog-sensitive mutant Cbk1 kinase
# [7] = RAM signaling pathway blockade in yeast – S. cerevisiae, Pdr1DBD-CYC8 efflux-inhibited sensitized strain, primary screen (AID 1298);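 note: 0% = DMSO untreated cells without growth and 100% = 10 µM 1-NA-PP1 full growth; higher means more yeast growth rescued from 5-FOA killing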; conditions: S. cerevisiae cbk1-as DSE1-URA3 strain, 5-FOA growth OD615, 2 d; at 50 µM; active compounds read high
SMILES,growth inhibition [1],growth inhibition [2],viability increase [3],viability [4],viability [5],inhibition [6],RAM network inhibition [7]
O=C(NCCC1=CCCCC1)C1CCCN(S(=O)(=O)c2cccnc2)C1 (centres undefined),-1.48%,3.42%,0.1%,95.8%,101%,1.75%,1.4%
COc1ccc(S(=O)(=O)NCC2CCC(C(=O)N3CCC4(CC3)OCCO4)CC2)cc1 (centres undefined),-5.13%,-3.68%,-1.38%,94.2%,90.6%,0.81%,2.29%
Cc1[nH]n2c(=O)c3c(nc2c1-c1ccc(Cl)cc1)CCC3,-14.1%,-8.77%,-2.32%,22.5% (active),26.8% (active),1.88%,6.65%
COC(=O)c1ccccc1NC(NC(=O)c1ccco1)C(=O)c1ccc(C)cc1 (centres undefined),-0.235%,-5.5%,-4.41%,79%,70.3%,4.25%,7.66%
N#Cc1c2n(c3c(=O)n(CC(=O)c4ccc(Br)cc4)cnc13)CCCC2,-18.3%,-5.47%,-0.17%,86.1%,86%,0.885%,2.03%
CCOC(=O)C1=C(C)NC(=O)NC1c1cn(-c2ccccc2)nc1-c1cccs1 (centres undefined),-10.2%,-0.16%,-0.43%,75.2%,72.2%,1.46%,3.87%
COC(=O)c1cc(NC(=O)c2nccnc2C(=O)O)cc(C(=O)OC)c1,-10.9%,3.16%,-1.21%,90.4%,98%,-0.12%,-1.46%
Brc1cccc(-c2nnc3sc(CNC4CCCC4)cn23)c1,-6.88%,5.62%,-0.97%,95.7%,89.6%,1.56%,3.26%
O=c1cnn(-c2ccccc2)c(-c2ccccc2)c1,-15.7%,-5.25%,-6.23%,31.1%,24% (active),2.04%,1.25%
CCCCSc1nc2c(c(=O)n1CC)SC(C)C2 (centres undefined),-3.78%,5.58%,-2.43%,87.3%,87.8%,0.125%,5.53%
Cc1cc(C)cc(OCC(O)CN2C(=O)NC(C)(C)C2=O)c1 (centres undefined),2.01%,2.59%,0.13%,108%,103%,-0.255%,2.26%
Cc1cc(C)n2nc(C(=O)Oc3ccc4c(c3)OCO4)nc2n1,-3.75%,-24%,-1.75%,99%,104%,1.7%,3.06%
Cc1ccc(C)c2[nH]c(=O)c(CCNC(=O)C(C)C)cc12,-14.5%,-18.6%,-0.31%,102%,104%,1.83%,2.82%
O=C(CN(c1ccc(F)cc1)S(=O)(=O)c1ccc2c(c1)OCCO2)N1CCOCC1,-3.38%,-12.4%,-2.08%,107%,104%,0.625%,2.45%
Cc1cc2ccccc2n1CCNC(=O)C(C)C,-8.34%,-7.54%,-1.99%,102%,98.7%,0.15%,2.1%
O=C(O)Cn1ncc2c1-c1ccoc1CC2,-0.31%,2.4%,-0.14%,106%,96.6%,2.17%,0.47%
COc1ccc(-c2nc(-c3ccc(NC(=O)c4ccncc4)cc3)no2)cc1OC,-3.46%,9.41%,0.06%,42.6%,50.8%,2.85%,2.92%
Cc1ccc2oc(Nc3nc(C)cc(C)n3)nc2c1,-6.34%,13.1%,0.49%,102%,94.8%,1.01%,0.61%
COc1cccc(-c2nnc(SCC(=O)N3CC(C)CC(C)C3)o2)c1 (centres undefined),-6.77%,-0.75%,-3.25%,98%,90.5%,0.535%,0.7%
CCOc1ccc(N(CC(=O)Nc2ccc3c(c2)OCCO3)S(=O)(=O)c2c(C)noc2C)cc1,-6.29%,-0.165%,-3.41%,81.6%,87%,3.58%,4.67%
CC(=O)n1c2ccccc2c2c1c1ccccc1n2C,10.6%,3.17%,-4.83%,96%,82.6%,2.49%,2%
Cc1[nH]c2ccccc2c1Cc1nnc(SCC(N)=O)o1,5.65%,-5.42%,-0.41%,100%,102%,1.88%,1.36%
COC(=O)c1cn(NC(=O)c2ccc3c(c2)OCO3)c(=O)c2ccccc12,-4.02%,-1.45%,-2.75%,96.3%,97.3%,1.44%,6.69%
CCC(CO)N=CC1=C(O)C(C(=O)c2ccccc2)CCC1=O (centres undefined),-10.4%,-14.8%,1.63%,96.5%,105%,0.62%,2.38%

SMILES,growth inhibition [1],growth inhibition [2],viability increase [3],viability [4],viability [5],inhibition [6],RAM network inhibition [7]
CCOc1ccccc1Nc1nnc(Cc2ccccc2Cl)c(=O)[nH]1,-24.5%,-19.1%,-2.83%,90.7%,94.6%,0.115%,5.74%
NC(=O)CSc1nc2ccccc2n1-c1ccccc1,-9.13%,1.74%,-0.83%,99%,97.5%,0.02%,0.62%
O=C1C2CCCN2C(c2ccc(F)c(F)c2)N1c1cccc(Cl)c1 (centres undefined),3.17%,-1.67%,-0.86%,101%,100%,0.745%,5.42%
CCCC(=O)NCCCc1nc2ccccc2[nH]1,-8.81%,-14.7%,1.33%,108%,100%,1.45%,2.55%
CCC(C)Sc1nnc(Cc2cc(=O)[nH]c(=O)[nH]2)n1-c1ccc(F)cc1 (centres undefined),-0.665%,15.2%,-1.78%,97.1%,100%,0.605%,-1.47%
O=c1sc(N2CCN(c3ccccc3F)CC2)nc2ccsc12,-7.07%,-8.01%,-1.94%,85.3%,81.9%,3.63%,7.46%
O=C(CCc1ccccc1)Nc1nnc(-c2cccs2)o1,-12.3%,-2.62%,-4.02%,103%,97.3%,1.6%,3.35%
O=C(Nc1cccc(F)c1)c1ccc(S(=O)(=O)N2CCCC2)cc1,-3.88%,0%,1.26%,101%,97%,1.78%,-0.43%
CC(=O)Nc1ccc(S(=O)(=O)n2cnc3cc(C)c(C)cc32)cc1,-7.58%,1.31%,-0.2%,99.6%,92.2%,-0.09%,1.45%
CCCc1cc(=O)[nH]c(SCC(=O)N2CCN(S(=O)(=O)c3ccc(C)cc3)C2)n1,-4.67%,-21.2%,-1.75%,98.8%,85.6%,2.64%,3.8%
c1ccc2c(c1)ncc1cccn12,-16.6%,-12.8%,-5.24%,104%,89%,2.58%,5.07%
CCOC(=O)c1ccccc1NC(=O)CN(c1cccc(OC)c1)S(C)(=O)=O,-7.1%,-3.34%,-5.04%,91.7%,83.3%,1.65%,4.56%
O=C1C2CCCN2C(c2ccccc2)N1c1ccc(F)cc1 (centres undefined),-1.42%,3.23%,-2.06%,96.9%,89.3%,2.05%,2.34%
COc1ccc2cc(CCNC(=O)C3CCCC3)c(=O)[nH]c2c1,-6.89%,-9.8%,-0.27%,109%,98.5%,1.08%,0.21%
Cc1cc(NS(=O)(=O)c2ccccc2)c(C)c(Cl)c1O,-8.22%,-15.3%,-4.31%,1.97% (active),3.14% (active),2.38%,6.4%
CC1CCCCC1NS(=O)(=O)c1ccc(S(=O)(=O)N2CCN(CCC#N)CC2)cc1 (centres undefined),-0.665%,-2.72%,-2.84%,86.2%,87.8%,0.54%,3.44%
Cc1ccc2oc(=O)c3cnn(CC(=O)N(CCC(C)C)Cc4ccco4)c3c2c1,-4.76%,-1.21%,-3.21%,88.5%,87.3%,0.29%,5.23%
COc1ccc(C2NC(=O)NC(C)=C2C(=O)Nc2cccc(C)c2C)cc1 (centres undefined),-6.41%,1.47%,-1.09%,101%,103%,0.77%,1.64%
O=S(=O)(NCC(c1cccnc1)N1CCN(Cc2ccccc2)CC1)c1ccccc1 (centres undefined),-10%,-15.8%,-2.02%,101%,92.8%,1.57%,0.96%
Cc1ccc(S(=O)(=O)N2CCCC(C(=O)O)C2)s1 (centres undefined),-4.2%,-4.86%,1.27%,97%,99.6%,0.59%,-1.67%
O=C(Cc1ccccc1)Nc1c(C(=O)N2CCOCC2)cnn1-c1ccccc1,6.39%,-23.4%,-1.59%,93.5%,97%,1.21%,1.24%
COc1ccc(CCN2CC34C=CC(O3)C(C(=O)NCc3ccccc3)C4C2=O)cc1OC (centres undefined),-2.83%,-11.6%,-1.24%,95.2%,93.9%,0.89%,9.27%
CC(C)(C)C1CCc2c(sc(NC(=O)c3cc(C4CC4)on3)c2C#N)C1 (centres undefined),-2.48%,-5.6%,-1.27%,96.8%,90.5%,3.56%,2.83%

# — PubChem BioAssay
